The results in this text go back to ChEMBL document CHEMBL4680221, “Discovery of pyrazole derivatives as cellular active inhibitors of histone lysine specific demethylase 5B (KDM5B/JARID1B)” (Eur J Med Chem, 2020).

Activity calls are given as the source filed them. The calls are words filed in the database; no cut-off is given here.

The target in data set [1] is T1, Lysine-specific demethylase 5B (Homo sapiens, UniProt Q9UGL1). The data set is described as follows: Inhibition of recombinant human N-terminal FLAG-tagged KDM5B expressed in Sf9 insect cells using biotin-H3K4me as substrate by ALPHA. The gist of the method:
(§1)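 ALPHA demethylase assay. Recombinant KDM5B (4 nM) was preincubated with compound, then biotin-H3K4me3 peptide (64 nM) was added. Buffer: 10 μM α-KG, 100 μM ascorbate, 50 μM (NH4)2Fe(SO4)2, 50 mM HEPES pH 7.5, 0.01% Tween 20, 0.1% BSA. Read-out used streptavidin donor and H3K4me1-2 antibody acceptor beads. Data were normalized to blank control and IC50 fitted.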

Data set [2] addresses T1, Lysine-specific demethylase 5B. Briefly: Inhibition of recombinant human N-terminal FLAG-tagged KDM5B expressed in Sf9 insect cells at 10 uM using biotin-H3K4me as substrate by ALPHA relative to control. The essentials: as §1
Data set [3] has as its target T2, Lysine-specific demethylase 4A (Homo sapiens) (UniProt O75164).
T2 sequence (whole entry): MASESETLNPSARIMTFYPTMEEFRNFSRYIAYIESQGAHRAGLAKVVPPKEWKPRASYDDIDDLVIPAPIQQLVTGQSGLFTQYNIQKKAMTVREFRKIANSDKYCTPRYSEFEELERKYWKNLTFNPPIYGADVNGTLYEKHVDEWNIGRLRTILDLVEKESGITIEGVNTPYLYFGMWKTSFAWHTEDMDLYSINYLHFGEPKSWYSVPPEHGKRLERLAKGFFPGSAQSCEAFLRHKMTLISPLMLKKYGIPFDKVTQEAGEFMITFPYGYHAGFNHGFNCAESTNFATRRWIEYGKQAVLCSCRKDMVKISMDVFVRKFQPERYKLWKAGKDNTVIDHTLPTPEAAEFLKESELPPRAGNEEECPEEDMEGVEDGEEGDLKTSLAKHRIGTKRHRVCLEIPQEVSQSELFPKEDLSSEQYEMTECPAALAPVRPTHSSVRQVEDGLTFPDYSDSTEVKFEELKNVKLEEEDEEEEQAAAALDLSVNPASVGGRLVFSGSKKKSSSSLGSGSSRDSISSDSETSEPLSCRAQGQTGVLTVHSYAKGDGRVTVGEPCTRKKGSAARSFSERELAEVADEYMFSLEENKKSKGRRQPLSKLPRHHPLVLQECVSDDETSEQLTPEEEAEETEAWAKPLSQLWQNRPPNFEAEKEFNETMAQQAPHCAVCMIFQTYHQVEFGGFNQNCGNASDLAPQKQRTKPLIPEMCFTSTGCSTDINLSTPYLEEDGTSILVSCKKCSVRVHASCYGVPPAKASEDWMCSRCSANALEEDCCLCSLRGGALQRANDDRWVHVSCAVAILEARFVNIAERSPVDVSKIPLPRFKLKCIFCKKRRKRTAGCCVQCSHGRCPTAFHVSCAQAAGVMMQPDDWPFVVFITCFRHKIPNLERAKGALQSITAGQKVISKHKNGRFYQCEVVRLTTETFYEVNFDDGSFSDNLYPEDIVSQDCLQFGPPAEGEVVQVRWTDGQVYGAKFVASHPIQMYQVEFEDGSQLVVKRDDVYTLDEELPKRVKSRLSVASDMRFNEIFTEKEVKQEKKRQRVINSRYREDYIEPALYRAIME
Briefly: Inhibition of KDM4A (unknown origin) at 0.01 uM relative to control.

Data set [4] has as its target T2, Lysine-specific demethylase 4A (Homo sapiens). The data set is described as follows: Inhibition of KDM4A (unknown origin) at 1 uM relative to control.
For data set [5], the target named is Lysine-specific demethylase 5A (Homo sapiens, UniProt P29375). The data set is described as follows: Inhibition of KDM5A (unknown origin) at 0.01 uM relative to control.
In data set [6] the target is T3, Lysine-specific demethylase 5C (Homo sapiens, UniProt P41229). The data set is described as follows: Inhibition of KDM5C (unknown origin) at 0.01 uM relative to control.
T3 sequence (P41229 whole entry): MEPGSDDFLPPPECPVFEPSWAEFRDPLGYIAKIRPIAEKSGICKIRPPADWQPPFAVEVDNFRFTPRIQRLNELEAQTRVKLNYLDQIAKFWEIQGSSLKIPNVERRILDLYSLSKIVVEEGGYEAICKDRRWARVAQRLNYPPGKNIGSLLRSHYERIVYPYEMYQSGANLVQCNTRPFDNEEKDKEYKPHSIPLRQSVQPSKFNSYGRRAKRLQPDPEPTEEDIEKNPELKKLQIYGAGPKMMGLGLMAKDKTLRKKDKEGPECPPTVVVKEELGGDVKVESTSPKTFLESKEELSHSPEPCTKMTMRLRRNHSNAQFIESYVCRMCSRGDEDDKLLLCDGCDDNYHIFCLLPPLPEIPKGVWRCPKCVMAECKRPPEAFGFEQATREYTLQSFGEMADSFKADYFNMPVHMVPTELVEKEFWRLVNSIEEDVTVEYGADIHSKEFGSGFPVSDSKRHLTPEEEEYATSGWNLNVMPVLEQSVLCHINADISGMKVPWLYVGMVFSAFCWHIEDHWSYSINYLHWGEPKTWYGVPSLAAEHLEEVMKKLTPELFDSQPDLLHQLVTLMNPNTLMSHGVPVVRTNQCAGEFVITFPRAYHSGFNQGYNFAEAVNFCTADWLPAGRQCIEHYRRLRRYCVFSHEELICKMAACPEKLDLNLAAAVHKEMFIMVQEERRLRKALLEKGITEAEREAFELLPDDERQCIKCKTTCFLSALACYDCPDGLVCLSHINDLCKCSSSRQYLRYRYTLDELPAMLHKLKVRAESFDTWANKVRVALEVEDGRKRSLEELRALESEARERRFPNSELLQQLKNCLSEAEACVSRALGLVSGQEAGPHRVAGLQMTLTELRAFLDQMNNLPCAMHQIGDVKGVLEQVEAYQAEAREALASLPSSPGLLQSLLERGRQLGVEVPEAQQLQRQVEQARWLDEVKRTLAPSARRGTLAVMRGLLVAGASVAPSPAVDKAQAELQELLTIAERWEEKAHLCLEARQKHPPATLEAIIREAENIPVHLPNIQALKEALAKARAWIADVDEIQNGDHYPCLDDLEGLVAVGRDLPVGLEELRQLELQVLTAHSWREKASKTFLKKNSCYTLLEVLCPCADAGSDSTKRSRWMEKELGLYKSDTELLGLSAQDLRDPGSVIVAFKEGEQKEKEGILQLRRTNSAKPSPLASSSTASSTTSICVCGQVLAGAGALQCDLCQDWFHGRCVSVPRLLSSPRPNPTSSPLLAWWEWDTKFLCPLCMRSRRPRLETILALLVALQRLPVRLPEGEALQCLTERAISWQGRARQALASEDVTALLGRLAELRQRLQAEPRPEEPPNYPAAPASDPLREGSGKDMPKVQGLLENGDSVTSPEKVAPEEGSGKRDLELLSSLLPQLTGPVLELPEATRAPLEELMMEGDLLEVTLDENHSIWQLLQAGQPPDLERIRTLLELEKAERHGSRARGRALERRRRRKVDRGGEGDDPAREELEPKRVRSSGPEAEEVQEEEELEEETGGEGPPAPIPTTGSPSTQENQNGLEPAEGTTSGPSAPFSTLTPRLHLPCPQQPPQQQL
Data set [7] has as its target T4, Lysine-specific demethylase 6B (Homo sapiens, UniProt O15054). The data set is described as follows: Inhibition of KDM6B (unknown origin) at 0.25 uM relative to control.
The target of data set [8] is T4, Lysine-specific demethylase 6B. Briefly: Inhibition of KDM6B (unknown origin) at 1 uM relative to control.
For data set [9], the target named is T3, Lysine-specific demethylase 5C. The data set is described as follows: Inhibition of KDM5C (unknown origin).
Data set [10] has as its target T1, Lysine-specific demethylase 5B. The data set is described as follows: Inhibition of KDM5B in human MKN-45 cells assessed as increase in H3K4me2 accumulation at 0.5 to 20 uM measured after 5 days by Western blot analysis. The class given is cell-based. The settings on record: dose 0.5-20 µM, time 5.0 day. The essentials: (§2)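 MKN45 cells were treated for 5 days and lysed in RIPA buffer. About 30 µg protein was run on 10% SDS-PAGE and transferred to 0.2 µm nitrocellulose, then blocked with 5% milk in PBS for 2 h. Blots were probed for histone methylation marks with histone 3 as loading control and detected by ECL.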

Data set [11] has the same target. The data set is described as follows: Inhibition of KDM5B in human MKN-45 cells assessed as increase in H3K4me3 accumulation at 0.5 to 20 uM measured after 5 days by Western blot analysis. The class given is cell-based. Particulars: dose 0.5-20 µM, time 5.0 day. The gist of the method: as §2
Data set [12] has the same target. The data set is described as follows: Inhibition of KDM5B in human MKN-45 cells assessed as increase in H3K4me1 accumulation at 0.5 to 20 uM measured after 5 days by Western blot analysis. The class given is cell-based. Particulars: dose 0.5-20 µM, time 5.0 day. The gist of the method: as §2
For data set [13], the system named is MKN-45. The data set is described as follows: Inhibition of KDM4 in human MKN-45 cells assessed as increase in H3K9me3 accumulation at 0.5 to 20 uM measured after 5 days by Western blot analysis. The class given is cell-based. Particulars: dose 0.5-20 µM, time 5.0 day. The essentials:
as §2

Data set [14] concerns MKN-45. The data set is described as follows: Antiproliferative activity against human MKN-45 cells assessed as reduction in cell proliferation measured after 4 days by MTS assay. In kind it is functional, cell-based. The settings on record: MKN-45, 96 h. The essentials:
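MKN45 cells were seeded at 3×10^3 cells per well and treated for 4 or 6 days, as indicated. Proliferation was read by MTS assay and IC50 derived. Three independent experiments, mean ± SD.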

Data set [15] can be described thus: Cytotoxicity against human GES1 cells assessed as reduction in cell proliferation at 100 uM by MTS assay relative to control. The settings on record: read-out: Activity. In kind it is cell-based. The gist of the method: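 Normal human gastric epithelial GES-1 cells, seeded at 3×10^3 cells per well and exposed to 100 μM. Antiproliferation rate was read by MTS assay.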

The subject of data set [16] is MKN-45. The data set is described as follows: Antimigratory activity in human MKN-45 cells measured after 24 hrs by transwell assay. In kind it is functional, cell-based.
Data set [17] relates to MKN-45. Briefly: Inhibition of colony formation in human MKN-45 cells measured after 10 days by crystal violet staining based microscopic analysis. In kind it is functional, cell-based. Particulars: time 10.0 day. The gist of the method:
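1000 MKN45 cells were seeded in 6-well plates and treated. The medium was then replaced and cells were cultured another 10 days. Colonies were fixed with cold methanol, stained with crystal violet and photographed under a microscope.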

T1 sequence (Q9UGL1 whole entry): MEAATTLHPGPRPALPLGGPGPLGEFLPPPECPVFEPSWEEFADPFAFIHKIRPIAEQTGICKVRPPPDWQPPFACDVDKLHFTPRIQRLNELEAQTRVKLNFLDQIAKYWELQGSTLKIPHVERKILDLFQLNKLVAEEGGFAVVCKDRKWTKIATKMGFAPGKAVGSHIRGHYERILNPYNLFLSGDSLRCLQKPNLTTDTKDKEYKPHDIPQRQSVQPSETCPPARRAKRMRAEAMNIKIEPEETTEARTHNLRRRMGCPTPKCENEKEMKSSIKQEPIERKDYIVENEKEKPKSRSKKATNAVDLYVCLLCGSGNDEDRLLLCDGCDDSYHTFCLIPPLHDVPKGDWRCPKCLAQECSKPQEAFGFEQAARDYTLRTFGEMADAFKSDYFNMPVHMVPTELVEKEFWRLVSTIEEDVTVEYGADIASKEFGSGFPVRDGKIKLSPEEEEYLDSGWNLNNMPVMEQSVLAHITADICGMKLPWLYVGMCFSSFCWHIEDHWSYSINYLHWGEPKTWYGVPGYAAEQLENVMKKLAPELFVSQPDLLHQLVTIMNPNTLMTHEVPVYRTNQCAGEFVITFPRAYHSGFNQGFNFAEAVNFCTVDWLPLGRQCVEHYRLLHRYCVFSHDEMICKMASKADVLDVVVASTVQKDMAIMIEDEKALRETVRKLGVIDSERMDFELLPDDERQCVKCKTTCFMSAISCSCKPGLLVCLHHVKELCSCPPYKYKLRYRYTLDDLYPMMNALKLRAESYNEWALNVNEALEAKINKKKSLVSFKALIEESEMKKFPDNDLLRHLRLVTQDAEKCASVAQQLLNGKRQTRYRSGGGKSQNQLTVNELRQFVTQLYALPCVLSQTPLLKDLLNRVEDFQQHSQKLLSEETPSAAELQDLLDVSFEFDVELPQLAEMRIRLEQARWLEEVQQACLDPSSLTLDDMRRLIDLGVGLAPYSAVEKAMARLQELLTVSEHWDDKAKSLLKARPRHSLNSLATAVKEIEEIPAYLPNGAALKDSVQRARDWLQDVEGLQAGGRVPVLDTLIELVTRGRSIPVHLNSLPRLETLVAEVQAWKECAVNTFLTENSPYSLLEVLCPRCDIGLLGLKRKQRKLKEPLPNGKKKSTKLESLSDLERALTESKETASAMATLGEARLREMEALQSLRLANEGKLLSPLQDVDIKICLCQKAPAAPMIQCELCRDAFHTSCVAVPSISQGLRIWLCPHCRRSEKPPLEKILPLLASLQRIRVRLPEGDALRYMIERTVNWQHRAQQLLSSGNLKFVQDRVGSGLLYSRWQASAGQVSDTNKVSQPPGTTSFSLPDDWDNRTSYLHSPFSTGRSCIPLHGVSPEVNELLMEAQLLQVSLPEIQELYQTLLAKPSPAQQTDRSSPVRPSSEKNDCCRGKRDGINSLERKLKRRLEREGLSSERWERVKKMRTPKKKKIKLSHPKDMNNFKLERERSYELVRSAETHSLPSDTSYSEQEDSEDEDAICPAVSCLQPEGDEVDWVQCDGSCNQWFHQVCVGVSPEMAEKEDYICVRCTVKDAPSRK
T4 sequence (O15054 whole entry): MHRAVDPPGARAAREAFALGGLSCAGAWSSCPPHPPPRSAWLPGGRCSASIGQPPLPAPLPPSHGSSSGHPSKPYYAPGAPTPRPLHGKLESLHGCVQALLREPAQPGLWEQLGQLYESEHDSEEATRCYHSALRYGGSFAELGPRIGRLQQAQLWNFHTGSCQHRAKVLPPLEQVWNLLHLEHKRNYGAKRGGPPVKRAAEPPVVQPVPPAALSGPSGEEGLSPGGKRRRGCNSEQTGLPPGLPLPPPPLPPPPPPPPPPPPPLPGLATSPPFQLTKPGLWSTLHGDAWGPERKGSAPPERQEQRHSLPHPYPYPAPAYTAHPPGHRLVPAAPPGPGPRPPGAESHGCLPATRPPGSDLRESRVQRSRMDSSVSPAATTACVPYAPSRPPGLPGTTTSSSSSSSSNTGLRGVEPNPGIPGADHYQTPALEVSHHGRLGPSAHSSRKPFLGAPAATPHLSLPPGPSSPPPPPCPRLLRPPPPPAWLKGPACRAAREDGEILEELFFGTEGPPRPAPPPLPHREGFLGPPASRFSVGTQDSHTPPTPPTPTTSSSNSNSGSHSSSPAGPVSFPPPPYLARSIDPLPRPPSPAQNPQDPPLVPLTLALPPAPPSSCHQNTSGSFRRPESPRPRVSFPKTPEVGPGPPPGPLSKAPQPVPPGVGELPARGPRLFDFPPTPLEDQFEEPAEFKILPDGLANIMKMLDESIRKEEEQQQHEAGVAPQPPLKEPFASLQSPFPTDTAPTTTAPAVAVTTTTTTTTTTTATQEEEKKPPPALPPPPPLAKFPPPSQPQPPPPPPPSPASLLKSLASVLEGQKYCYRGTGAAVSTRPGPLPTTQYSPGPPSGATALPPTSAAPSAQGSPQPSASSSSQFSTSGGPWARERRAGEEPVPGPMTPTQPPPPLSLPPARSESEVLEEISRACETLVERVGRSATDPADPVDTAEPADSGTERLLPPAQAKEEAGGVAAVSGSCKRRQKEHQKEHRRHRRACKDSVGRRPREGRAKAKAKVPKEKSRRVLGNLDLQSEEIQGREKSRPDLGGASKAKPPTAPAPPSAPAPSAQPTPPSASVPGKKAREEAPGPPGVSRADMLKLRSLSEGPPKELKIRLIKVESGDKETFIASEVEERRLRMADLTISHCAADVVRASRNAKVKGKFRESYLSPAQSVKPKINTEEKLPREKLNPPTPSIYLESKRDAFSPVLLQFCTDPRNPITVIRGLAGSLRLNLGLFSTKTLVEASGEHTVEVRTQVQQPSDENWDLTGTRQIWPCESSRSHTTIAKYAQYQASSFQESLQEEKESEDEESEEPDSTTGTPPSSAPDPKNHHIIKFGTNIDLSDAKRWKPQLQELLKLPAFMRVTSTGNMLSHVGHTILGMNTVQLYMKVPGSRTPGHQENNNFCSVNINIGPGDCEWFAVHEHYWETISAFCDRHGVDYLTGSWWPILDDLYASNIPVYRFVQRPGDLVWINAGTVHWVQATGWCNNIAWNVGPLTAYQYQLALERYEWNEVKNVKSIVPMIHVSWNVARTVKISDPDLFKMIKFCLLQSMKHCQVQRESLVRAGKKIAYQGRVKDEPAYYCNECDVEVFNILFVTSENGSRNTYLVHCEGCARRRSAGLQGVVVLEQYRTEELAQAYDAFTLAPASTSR

With `COc1ccc(-n2cc(C(=O)NCC(C)(C)N3CCOCC3)c(-c3ccccc3)n2)cc1`, the IC50 in [1] amounted to 24.4 nM; in data set [9], 24.8 nM; in the data set on MKN-45 [14], 26.7 µM. The inhibition in [2] came to 95.8%; in data set [3] it was 5.12%; in data set [4] it was 56.2%; in [5], 20.1%; in [6], 16.4%; in data set [7] it was 12.4%. Further, the inhibition in [8] was 19.6%. The inhibition entry (in [10]; in [11]; in the data set on MKN-45 [17]) was “Active” each time. The inhibition entry (in [12]; in the data set with MKN-45 [13]) was “inactive” throughout. Besides, the inhibition at 100 µM in data set [15] was under 10%. The Activity entry in the data set with MKN-45 [16] was “Dose-dependent effect”.
